Source: ChEMBL document CHEMBL1629658, “A 10-year survey of antifungal susceptibility of candidemia isolates from intensive care unit patients in Greece” (2009)
Converted amounts (≈) assume the structure as drawn. Numbered stars: 1 amine (or outer) side, 2 acyl side, 3 side chain; on linkers, the order of the positions; unused ones are H or OH. Bridge positions count the residues as written; N and C are the ends. Square brackets hold non-standard residues; d marks the D form. Peptide text beside a SMILES is read from it. * marks the point of attachment. hTyr(3S-OH,4S-OH,3'-OSO3H) = N[C@H](C(=O)O)[C@H](O)[C@@H](O)c1ccc(O)c(OS(=O)(=O)O)c1; pTerphenylCO(4''-OnC5H11) = CCCCCOc1ccc(-c2ccc(-c3ccc(C(=O)*)cc3)cc2)cc1; Orn(4R-OH,5R-OH) = O=C([C@H](C[C@@H](O)[C@@H](O)N[*:3])N[*:1])[*:2]; hTyr(3S-OH,4S-OH) = N[C@H](C(=O)O)[C@H](O)[C@@H](O)c1ccc(O)cc1; Pro(3S-OH,4S-Me) = C[C@H]1CN[C@H](C(=O)O)[C@H]1O; X1 = CCCCCOc1ccc(-c2cc(-c3ccc(C(=O)*)cc3)no2)cc1; Gln(3R-OH) = NC(=O)C[C@@H](O)[C@H](N)C(=O)O; Hyp = O=C(O)[C@@H]1C[C@@H](O)CN1

Key:
Assay type in all cases: functional
[1] = test system: Candida albicans; experiment: Antifungal activity against Candida albicans isolated from candidemia patient by AFST-EUCAST microdilution method
[2] = test system: Pichia kudriavzevii; experiment: Antifungal activity against Candida krusei isolated from candidemia patient by AFST-EUCAST microdilution method
[3] = test system: Candida parapsilosis; experiment: Antifungal activity against Candida parapsilosis isolated from candidemia patient by AFST-EUCAST microdilution method; conditions: Lodderomyces parapsilosis
[4] = test system: Clavispora lusitaniae; experiment: Antifungal activity against Clavispora lusitaniae isolated from candidemia patient by AFST-EUCAST microdilution method
[5] = test system: Nakaseomyces glabratus; experiment: Antifungal activity against Candida glabrata isolated from candidemia patient by AFST-EUCAST microdilution method
[6] = test system: Candida tropicalis; experiment: Antifungal activity against Candida tropicalis isolated from candidemia patient by AFST-EUCAST microdilution method
[7] = test system: Candida dubliniensis; experiment: Antifungal activity against Candida dubliniensis isolated from candidemia patient by AFST-EUCAST microdilution method
[8] = test system: Meyerozyma guilliermondii; experiment: Antifungal activity against Candida guilliermondii isolated from candidemia patient by AFST-EUCAST microdilution method
[9] = test system: Diutina rugosa; experiment: Antifungal activity against Candida rugosa isolated from candidemia patient by AFST-EUCAST microdilution method
[10] = test system: Wickerhamomyces anomalus; experiment: Antifungal activity against Candida pelliculosa isolated from candidemia patient by AFST-EUCAST microdilution method; conditions: Hansenula anomala
[11] = test system: Kluyveromyces marxianus; experiment: Antifungal activity against Candida kefyr isolated from candidemia patient by AFST-EUCAST microdilution method
[12] = test system: Yarrowia lipolytica; experiment: Antifungal activity against Candida lipolytica isolated from candidemia patient by AFST-EUCAST microdilution method
[13] = Antifungal activity against Candida pulcherrima isolated from candidemia patient by AFST-EUCAST microdilution method; conditions: Metschnikowia pulcherrima
[14] = test system: [Candida] intermedia; experiment: Antifungal activity against Candida intermedia isolated from candidemia patient by AFST-EUCAST microdilution method; conditions: Sungouiella intermedia
[15] = test system: Pichia kudriavzevii; experiment: Antifungal activity against Candida krusei ATCC 6258 isolated from candidemia patient by AFST-EUCAST microdilution method
Procedure, shortened: (§1)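 Designated quality-control strain included on every testing occasion and run by the AFST-EUCAST broth microdilution reference procedure (EDef 7.1) alongside the clinical isolates. Its MICs were checked against the reference range for EUCAST-evaluated drugs. Pure standard compounds were used: azoles, amphotericin B, flucytosine and echinocandins.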

[16] = test system: Candida parapsilosis; experiment: Antifungal activity against Candida parapsilosis ATCC 22019 isolated from candidemia patient by AFST-EUCAST microdilution method; conditions: Lodderomyces parapsilosis; procedure, shortened: as §1

Structure (SMILES) | MIC [1] | MIC90 [1] | MIC [2] | MIC90 [2] | MIC90 [3] | MIC90 [4] | MIC90 [5] | MIC90 [6] | MIC [7] | MIC [8] | MIC [9] | MIC [10] | MIC [11] | MIC [12] | MIC [13] | MIC [14] | MIC [15] | MIC [16] | further results
C[C@@H]1[C@H](O)[C@@H](C)/C=C/C=C/C=C/C=C/C=C/C=C/C=C/[C@H](O[C@@H]2O[C@H](C)[C@@H](O)[C@H](N)[C@@H]2O)C[C@@H]2O[C@](O)(C[C@@H](O)C[C@@H](O)[C@H](O)CC[C@@H](O)C[C@@H](O)CC(=O)O[C@H]1C)C[C@H](O)[C@H]2C(=O)O [AMPHOTERICIN B] | 0.12 µg/mL (≈ 0.13 µM) | 0.12 µg/mL (≈ 0.13 µM) | 0.25 µg/mL (≈ 0.271 µM) | 0.25 µg/mL (≈ 0.271 µM) | 0.25 µg/mL (≈ 0.271 µM) | 4 µg/mL (≈ 4.33 µM) | 0.5 µg/mL (≈ 0.541 µM) | 0.25 µg/mL (≈ 0.271 µM) | 0.06 µg/mL (≈ 0.0649 µM) | 0.5 µg/mL (≈ 0.541 µM) | 0.12 µg/mL (≈ 0.13 µM) | 0.25 µg/mL (≈ 0.271 µM) | 0.5 µg/mL (≈ 0.541 µM) | 1 µg/mL (≈ 1.08 µM) | 0.12 µg/mL (≈ 0.13 µM) | 0.5 µg/mL (≈ 0.541 µM) |  |  | MIC [5]: 0.5 µg/mL (≈ 0.541 µM); MIC [6]: 0.25 µg/mL (≈ 0.271 µM)
CCCCCOc1ccc(-c2ccc(-c3ccc(C(=O)N[C@H]4C[C@@H](O)[C@@H](O)NC(=O)[C@@H]5[C@@H](O)[C@@H](C)CN5C(=O)[C@H]([C@@H](C)O)NC(=O)[C@H]([C@H](O)[C@@H](O)c5ccc(O)cc5)NC(=O)[C@@H]5C[C@@H](O)CN5C(=O)[C@H]([C@@H](C)O)NC4=O)cc3)cc2)cc1 [ANIDULAFUNGIN] ({pTerphenylCO(4''-OnC5H11)}-[Orn(4R-OH,5R-OH)]T[Hyp][hTyr(3S-OH,4S-OH)]T[Pro(3S-OH,4S-Me)]; lactam 1-C) |  | 0.12 µg/mL (≈ 0.105 µM) |  | 0.06 µg/mL (≈ 0.0526 µM) | 2 µg/mL (≈ 1.75 µM) | 1 µg/mL (≈ 0.877 µM) | 0.12 µg/mL (≈ 0.105 µM) | 0.25 µg/mL (≈ 0.219 µM) | 0.03 µg/mL (≈ 0.0263 µM) | 0.5 µg/mL (≈ 0.438 µM) | 0.12 µg/mL (≈ 0.105 µM) | 1 µg/mL (≈ 0.877 µM) | 16 µg/mL (≈ 14 µM) | 0.03 µg/mL (≈ 0.0263 µM) | 0.03 µg/mL (≈ 0.0263 µM) | 0.03 µg/mL (≈ 0.0263 µM) | 0.25 µg/mL (≈ 0.219 µM) | 0.5 µg/mL (≈ 0.438 µM) | 
CC[C@H](C)C[C@H](C)CCCCCCCCC(=O)N[C@H]1C[C@@H](O)[C@@H](NCCN)NC(=O)[C@@H]2[C@@H](O)CCN2C(=O)[C@H]([C@H](O)CCN)NC(=O)[C@H]([C@H](O)[C@@H](O)c2ccc(O)cc2)NC(=O)[C@@H]2C[C@@H](O)CN2C(=O)[C@H]([C@@H](C)O)NC1=O [CASPOFUNGIN] | 0.12 µg/mL (≈ 0.11 µM) | 0.12 µg/mL (≈ 0.11 µM) | 0.5 µg/mL (≈ 0.457 µM) | 0.12 µg/mL (≈ 0.11 µM) | 2 µg/mL (≈ 1.83 µM) | 1 µg/mL (≈ 0.915 µM) | 1 µg/mL (≈ 0.915 µM) | 0.25 µg/mL (≈ 0.229 µM) | 0.25 µg/mL (≈ 0.229 µM) | 1 µg/mL (≈ 0.915 µM) | 0.25 µg/mL (≈ 0.229 µM) | 0.03 µg/mL (≈ 0.0274 µM) | 8 µg/mL (≈ 7.32 µM) | 0.12 µg/mL (≈ 0.11 µM) | 0.03 µg/mL (≈ 0.0274 µM) | 0.03 µg/mL (≈ 0.0274 µM) | 0.5 µg/mL (≈ 0.457 µM) | 2 µg/mL (≈ 1.83 µM) | 
OC(Cn1cncn1)(Cn1cncn1)c1ccc(F)cc1F [FLUCONAZOLE] |  | 0.5 µg/mL (≈ 1.63 µM) | 32 µg/mL (≈ 104 µM) | 32 µg/mL (≈ 104 µM) | 4 µg/mL (≈ 13.1 µM) | 4 µg/mL (≈ 13.1 µM) | 16 µg/mL (≈ 52.2 µM) | 2 µg/mL (≈ 6.53 µM) | 0.12 µg/mL (≈ 0.392 µM) |  | 2 µg/mL (≈ 6.53 µM) | 2 µg/mL (≈ 6.53 µM) | 0.12 µg/mL (≈ 0.392 µM) |  |  | 1 µg/mL (≈ 3.27 µM) |  |  | 
Nc1nc(=O)[nH]cc1F [FLUCYTOSINE] |  | 2 µg/mL (≈ 15.5 µM) |  | 2 µg/mL (≈ 15.5 µM) | 0.5 µg/mL (≈ 3.87 µM) | 2 µg/mL (≈ 15.5 µM) | 0.25 µg/mL (≈ 1.94 µM) | 0.5 µg/mL (≈ 3.87 µM) | 0.12 µg/mL (≈ 0.93 µM) | 0.12 µg/mL (≈ 0.93 µM) | 0.5 µg/mL (≈ 3.87 µM) | 0.12 µg/mL (≈ 0.93 µM) | 0.12 µg/mL (≈ 0.93 µM) | 0.12 µg/mL (≈ 0.93 µM) | 0.12 µg/mL (≈ 0.93 µM) | 64 µg/mL (≈ 496 µM) |  |  | 
CCC(C)n1ncn(-c2ccc(N3CCN(c4ccc(OCC5COC(Cn6cncn6)(c6ccc(Cl)cc6Cl)O5)cc4)CC3)cc2)c1=O (configuration not stated) [ITRACONAZOLE] |  | 0.5 µg/mL (≈ 0.709 µM) | 0.12 µg/mL (≈ 0.17 µM) | 0.12 µg/mL (≈ 0.17 µM) | 0.12 µg/mL (≈ 0.17 µM) | 0.25 µg/mL (≈ 0.354 µM) | 0.5 µg/mL (≈ 0.709 µM) | 0.12 µg/mL (≈ 0.17 µM) | 0.06 µg/mL (≈ 0.085 µM) | 1 µg/mL (≈ 1.42 µM) | 0.03 µg/mL (≈ 0.0425 µM) | 0.25 µg/mL (≈ 0.354 µM) | 0.25 µg/mL (≈ 0.354 µM) | 0.12 µg/mL (≈ 0.17 µM) | 0.12 µg/mL (≈ 0.17 µM) | 0.12 µg/mL (≈ 0.17 µM) |  |  | MIC [5]: 0.5 µg/mL (≈ 0.709 µM); MIC [6]: 0.12 µg/mL (≈ 0.17 µM)
CCCCCOc1ccc(-c2cc(-c3ccc(C(=O)N[C@H]4C[C@@H](O)[C@@H](O)NC(=O)[C@@H]5[C@@H](O)[C@@H](C)CN5C(=O)[C@H]([C@H](O)CC(N)=O)NC(=O)[C@H]([C@H](O)[C@@H](O)c5ccc(O)c(OS(=O)(=O)O)c5)NC(=O)[C@@H]5C[C@@H](O)CN5C(=O)[C@H]([C@@H](C)O)NC4=O)cc3)no2)cc1 [MICAFUNGIN] (X1-[Orn(4R-OH,5R-OH)]T[Hyp][hTyr(3S-OH,4S-OH,3'-OSO3H)][Gln(3R-OH)][Pro(3S-OH,4S-Me)]; lactam 1-C) |  | 0.06 µg/mL (≈ 0.0472 µM) |  | 0.12 µg/mL (≈ 0.0945 µM) | 2 µg/mL (≈ 1.57 µM) | 0.12 µg/mL (≈ 0.0945 µM) | 0.25 µg/mL (≈ 0.197 µM) | 0.12 µg/mL (≈ 0.0945 µM) | 0.03 µg/mL (≈ 0.0236 µM) | 0.25 µg/mL (≈ 0.197 µM) | 0.03 µg/mL (≈ 0.0236 µM) | 0.5 µg/mL (≈ 0.394 µM) | 4 µg/mL (≈ 3.15 µM) | 0.03 µg/mL (≈ 0.0236 µM) | 0.03 µg/mL (≈ 0.0236 µM) | 0.03 µg/mL (≈ 0.0236 µM) | 0.5 µg/mL (≈ 0.394 µM) | 0.5 µg/mL (≈ 0.394 µM) | 
CC[C@@H]([C@H](C)O)n1ncn(-c2ccc(N3CCN(c4ccc(OC[C@@H]5CO[C@@](Cn6cncn6)(c6ccc(F)cc6F)C5)cc4)CC3)cc2)c1=O [POSACONAZOLE] |  | 0.12 µg/mL (≈ 0.171 µM) |  | 0.5 µg/mL (≈ 0.713 µM) | 0.12 µg/mL (≈ 0.171 µM) | 0.03 µg/mL (≈ 0.0428 µM) | 0.25 µg/mL (≈ 0.357 µM) | 0.12 µg/mL (≈ 0.171 µM) | 0.01 µg/mL (≈ 0.0143 µM) | 0.12 µg/mL (≈ 0.171 µM) | 0.03 µg/mL (≈ 0.0428 µM) | 0.03 µg/mL (≈ 0.0428 µM) | 0.25 µg/mL (≈ 0.357 µM) | 0.03 µg/mL (≈ 0.0428 µM) | 0.03 µg/mL (≈ 0.0428 µM) | 0.25 µg/mL (≈ 0.357 µM) |  |  | MIC [4]: 0.03 µg/mL (≈ 0.0428 µM)
C[C@@H](c1ncncc1F)[C@](O)(Cn1cncn1)c1ccc(F)cc1F [VORICONAZOLE] | 0.01 µg/mL (≈ 0.0286 µM) | 0.03 µg/mL (≈ 0.0859 µM) |  | 1 µg/mL (≈ 2.86 µM) | 0.06 µg/mL (≈ 0.172 µM) | 0.5 µg/mL (≈ 1.43 µM) | 0.5 µg/mL (≈ 1.43 µM) | 0.12 µg/mL (≈ 0.344 µM) | 0.03 µg/mL (≈ 0.0859 µM) | 0.06 µg/mL (≈ 0.172 µM) | 0.01 µg/mL (≈ 0.0286 µM) | 0.12 µg/mL (≈ 0.344 µM) | 4 µg/mL (≈ 11.5 µM) | 0.03 µg/mL (≈ 0.0859 µM) | 0.25 µg/mL (≈ 0.716 µM) | 0.06 µg/mL (≈ 0.172 µM) |  |  | MIC [3]: 0.06 µg/mL (≈ 0.172 µM)
